Measured values from ChEMBL document CHEMBL1122411 (J Med Chem, 1983).

Assays:
[1] = target: T1, Dihydrofolate reductase (Mus musculus) (UniProt P00375); assay: Binding affinity to Dihydrofolate reductase of L1210/R71 using spectrophotometric assay
T1 sequence (whole entry): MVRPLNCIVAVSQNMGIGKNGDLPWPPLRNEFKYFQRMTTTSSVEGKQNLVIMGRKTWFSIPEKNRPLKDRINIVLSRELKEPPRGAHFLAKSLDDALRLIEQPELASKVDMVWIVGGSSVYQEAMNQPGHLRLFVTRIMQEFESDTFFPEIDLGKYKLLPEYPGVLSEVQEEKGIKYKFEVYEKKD
In short: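 The enzyme was isolated from MTX-resistant L1210/R71 cultured cells and purified on MTX-agarose. The assay measured ΔA340 at 22 °C in 0.1 M Tris, pH 7.0, with 62 nM enzyme. Enzyme was preincubated 2 min with inhibitor and NADPH, and dihydrofolate was then added to start the reaction. ID₅₀ determined.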

L1210 = assay: Cytotoxicity against L1210 cells; assay type: functional; details: Mus musculus, read-out: ID50 (the source's name)
Mus musculus [2] = species: Mus musculus; assay: Percentage increase in life span after 13-20 days; assay type: functional
In short: (§1)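 Male B6D2F1J mice (20–25 g), randomized after i.p. inoculation with 10^5 L1210 ascitic leukemia cells on day 0. Drug in water, pH 7.5–8.0, given i.p. on a q2d×5, qd×9 (from day 1) or b.i.d.×10 schedule; 5 mice per group. %ILS = [(T/C) − 1]100 from median survival days of treated versus control mice. Range is survival days.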

Mus musculus [3] = species: Mus musculus; assay: Percentage increase in life span after 15-17 days; assay type: functional
In short: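 Male B6D2F1J mice (20–25 g) were inoculated i.p. with 10⁵ L1210 ascitic leukemia cells on day 0 and randomized into groups of 5. Drug in water at pH 7.5–8.0 was given i.p. from day 1 on qd×9, q2d×5 or b.i.d.×10 schedules. Weight change was recorded at day 7. %ILS = [(T/C) − 1]100, using median survival days; ≥25% counts as significant.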

Mus musculus [4] = species: Mus musculus; assay: Percentage increase in life span after 12-15 days; assay type: functional; in short: as §1
Mus musculus [5] = species: Mus musculus; assay: Percentage increase in life span after 17-18 days; assay type: functional; in short: as §1
Mus musculus [6] = assay: Weight change on day 7 in L1210 Lymphoid Leukemia in mice at a dose of 20 mg/kg/day (qdx9); assay type: functional
In short: (§2)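 Male B6D2F₁J mice (20–25 g) bearing ip L1210 ascites (10⁵ cells, day 0) were used, 5 per group. Drug was given ip in water at pH 7.5–8.0 from day 1 on q2d×5, qd×9 or b.i.d.×10 schedules. Animals were weighed after 7 days and percent weight change recorded.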

Mus musculus [7] = assay: Weight change on day 7 in L1210 Lymphoid Leukemia in mice at a dose of 30 mg/kg/day (qdx9); assay type: functional; in short: as §2
Mus musculus [8] = assay: Toxicity in mice after 12-15 days at a dose of 10 mg/kg/day; value is 13/9; assay type: functional
Mus musculus [9] = assay: Toxicity in mice after 15-17 days at a dose of 20 mg/kg/day; value is 16/9; assay type: functional
Mus musculus [10] = assay: Toxicity in mice after 17-18 days at a dose of 30 mg/kg/day; value is 17/9; assay type: functional
Mus musculus [11] = assay: Toxicity in mice after 13-20 days at a dose of 40 mg/kg/day; value is 19/9; assay type: functional
Mus musculus [12] = assay: Weight change on day 7 in L1210 Lymphoid Leukemia in mice at a dose of 40 mg/kg/day (qdx9); assay type: functional
In short: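 Male B6D2F1J mice (20–25 g) were inoculated i.p. with 10⁵ L1210 ascites cells on day 0 and randomized into groups of 5. Drug in water at pH 7.5–8.0 was given i.p. daily for 9 days (qd×9) from day 1. Animals were weighed after 7 days, and the % body-weight change was recorded under a standard NCI protocol.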

Mus musculus [13] = assay: Weight change on day 7 in L1210 Lymphoid Leukemia in mice at a dose of 10 mg/kg/day (qd x9); assay type: functional; in short: as §2

## CN(Cc1cnc2nc(N)nc(N)c2n1)c1ccc(C(=O)NC(CCCCCC(=O)O)C(=O)O)cc1 (centres undefined)
[1]
  ID50: 35 nM
L1210
  IC50: 6.3 nM
Mus musculus [2]
  ILS: 111%
Mus musculus [3]
  ILS: 78%
Mus musculus [4]
  ILS: 44%
Mus musculus [5]
  ILS: 89%
Mus musculus [6]
  Weight change: 7%
Mus musculus [7]
  Weight change: 9%
Mus musculus [8]
  T/C: 13
Mus musculus [9]
  T/C: 16
Mus musculus [10]
  T/C: 17
Mus musculus [11]
  T/C: 19
Mus musculus [12]
  Weight change: 6%
Mus musculus [13]
  Weight change: 11%
